pIC50, pKi: −log10 of the molar value. Active and inactive are the calls of the source. The calls are words filed in the database; no cut-off is given here.
Tests used:
[1] = target: Mast/stem cell growth factor receptor Kit (Homo sapiens, UniProt P10721); experiment: Inhibition of cKit
[2] = Oral bioavailability life in CB17 mouse at 10 mg/kg by LC/MS/MS method; assay type: ADME, organism-based; settings: in vivo
Procedure, shortened: (§1)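 Male Charles River Sprague-Dawley rats and Fox Chase SCID (CB-17) mice, dosed iv or po. Plasma drug concentrations measured by a specific LC/MS/MS method. Pharmacokinetic parameters are reported as mean values.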

[3] = AUC (0 to infinity) in CB17 mouse at 10 mg/kg, po by LC/MS/MS method; assay type: ADME, organism-based; set-up: time infinity, dose 10 mg/kg, route oral; settings: plasma; procedure, shortened: as §1
[4] = Volume of distribution at steady state in CB17 mouse at 9 mg/kg, iv by LC/MS/MS method; assay type: ADME, organism-based; set-up: dose 9 mg/kg, route intravenous; settings: in vivo, read-out: Vdss; procedure, shortened: as §1
[5] = Oral bioavailability in Sprague-Dawley rat at 10 mg/kg by LC/MS/MS method; assay type: ADME, organism-based; settings: in vivo; procedure, shortened: as §1
[6] = Half life in Sprague-Dawley rat at 1.8 mg/kg, iv by LC/MS/MS method; assay type: ADME, organism-based; set-up: dose 1.8 mg/kg, route intravenous; settings: in vivo; procedure, shortened: as §1
[7] = Half life in CB17 mouse at 10 mg/kg, po by LC/MS/MS method; assay type: ADME, organism-based; set-up: dose 10 mg/kg, route oral; settings: in vivo; procedure, shortened: as §1
Mus musculus = experiment: Improvement in survival of BALB/c mouse xenografted with JAK2 V617F mutant harboring mouse Ba/F3 cells assessed as survival days at 15 mg/kg, po bid for 32 days; assay type: functional, BaF3
Procedure, shortened: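 BALB/c mice (n = 12/group) received one million mJAK2-Ba/F3 cells (murine Ba/F3 carrying mutant V617F JAK2) intravenously. Treatment started 1 week after implantation. Dosing was 15 mg/kg by oral gavage twice daily as a suspension in 5% methylcellulose, with a vehicle-only control group. Dosing continued until day 32 or moribundity. Survival was shown as Kaplan-Meier plots, and unrelated cage deaths were censored.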

[8] = AUC (0 to infinity) in CB17 mouse at 9 mg/kg, iv by LC/MS/MS method; assay type: ADME, organism-based; set-up: time infinity, dose 9 mg/kg, route intravenous; settings: plasma; procedure, shortened: as §1
[9] = AUC (0 to infinity) in Sprague-Dawley rat at 1.8 mg/kg, iv by LC/MS/MS method; assay type: ADME, organism-based; set-up: time infinity, dose 1.8 mg/kg, route intravenous; settings: plasma; procedure, shortened: as §1
[10] = target: ALK tyrosine kinase receptor (Homo sapiens, UniProt Q9UM73); experiment: Inhibition of ALK
Chain of ALK tyrosine kinase receptor (Q9UM73 whole entry): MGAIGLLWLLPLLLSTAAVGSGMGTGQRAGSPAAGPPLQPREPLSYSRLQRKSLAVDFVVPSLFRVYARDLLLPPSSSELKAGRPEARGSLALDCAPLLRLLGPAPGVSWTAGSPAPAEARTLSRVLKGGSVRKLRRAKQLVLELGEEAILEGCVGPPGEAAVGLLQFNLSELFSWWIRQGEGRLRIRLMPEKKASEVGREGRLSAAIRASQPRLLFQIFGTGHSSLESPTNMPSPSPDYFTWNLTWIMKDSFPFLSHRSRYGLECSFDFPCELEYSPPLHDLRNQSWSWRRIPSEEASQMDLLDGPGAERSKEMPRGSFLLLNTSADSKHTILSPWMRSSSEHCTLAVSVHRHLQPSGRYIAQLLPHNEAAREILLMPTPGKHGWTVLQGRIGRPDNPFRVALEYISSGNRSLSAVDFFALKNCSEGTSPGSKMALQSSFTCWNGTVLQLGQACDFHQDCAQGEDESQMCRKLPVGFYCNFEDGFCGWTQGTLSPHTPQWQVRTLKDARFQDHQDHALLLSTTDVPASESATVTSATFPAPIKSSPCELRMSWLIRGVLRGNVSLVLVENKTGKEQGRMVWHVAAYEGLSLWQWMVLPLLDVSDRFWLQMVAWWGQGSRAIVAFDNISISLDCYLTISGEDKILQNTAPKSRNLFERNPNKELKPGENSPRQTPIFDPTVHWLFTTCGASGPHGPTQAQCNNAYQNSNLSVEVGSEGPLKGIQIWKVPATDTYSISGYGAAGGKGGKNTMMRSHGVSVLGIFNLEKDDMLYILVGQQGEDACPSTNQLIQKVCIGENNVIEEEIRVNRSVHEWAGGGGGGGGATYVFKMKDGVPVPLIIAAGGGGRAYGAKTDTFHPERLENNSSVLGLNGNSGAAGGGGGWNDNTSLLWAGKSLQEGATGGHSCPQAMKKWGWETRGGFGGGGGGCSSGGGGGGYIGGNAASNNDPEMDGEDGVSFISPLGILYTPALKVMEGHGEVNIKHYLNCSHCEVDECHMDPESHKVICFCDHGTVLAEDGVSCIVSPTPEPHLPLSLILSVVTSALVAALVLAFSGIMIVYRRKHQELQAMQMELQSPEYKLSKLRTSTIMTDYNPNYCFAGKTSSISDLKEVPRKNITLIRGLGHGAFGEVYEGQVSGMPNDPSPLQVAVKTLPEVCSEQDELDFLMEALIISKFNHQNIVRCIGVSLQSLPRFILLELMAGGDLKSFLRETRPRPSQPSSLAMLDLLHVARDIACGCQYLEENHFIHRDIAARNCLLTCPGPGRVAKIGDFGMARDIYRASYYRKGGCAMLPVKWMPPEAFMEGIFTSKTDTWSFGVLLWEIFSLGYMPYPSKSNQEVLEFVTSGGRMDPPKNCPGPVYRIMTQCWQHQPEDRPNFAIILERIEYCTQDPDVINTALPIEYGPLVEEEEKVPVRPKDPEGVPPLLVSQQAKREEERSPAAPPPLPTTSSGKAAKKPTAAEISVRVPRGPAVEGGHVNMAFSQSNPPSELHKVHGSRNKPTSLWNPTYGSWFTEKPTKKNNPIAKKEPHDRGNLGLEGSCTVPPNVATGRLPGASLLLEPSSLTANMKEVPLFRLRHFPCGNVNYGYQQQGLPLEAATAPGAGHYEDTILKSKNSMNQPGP

[11] = Volume of distribution at steady state in Sprague-Dawley rat at 1.8 mg/kg, iv by LC/MS/MS method; assay type: ADME, organism-based; set-up: dose 1.8 mg/kg, route intravenous; settings: in vivo, read-out: Vdss; procedure, shortened: as §1
[12] = Clearance in Sprague-Dawley rat at 1.8 mg/kg, iv by LC/MS/MS method; assay type: ADME, organism-based; set-up: dose 1.8 mg/kg, route intravenous; settings: in vivo; procedure, shortened: as §1
[13] = AUC (0 to infinity) in Sprague-Dawley rat at 10 mg/kg, po by LC/MS/MS method; assay type: ADME, organism-based; set-up: time infinity, dose 10 mg/kg, route oral; settings: plasma; procedure, shortened: as §1
[14] = Tmax in Sprague-Dawley rat at 10 mg/kg, po by LC/MS/MS method; assay type: ADME, organism-based; set-up: dose 10 mg/kg, route oral; settings: in vivo; procedure, shortened: as §1
[15] = Clearance in CB17 mouse at 9 mg/kg, iv by LC/MS/MS method; assay type: ADME, organism-based; set-up: dose 9 mg/kg, route intravenous; settings: in vivo; procedure, shortened: as §1
[16] = Cmax in CB17 mouse at 10 mg/kg, po by LC/MS/MS method; assay type: ADME, organism-based; set-up: dose 10 mg/kg, route oral; settings: in vivo; procedure, shortened: as §1
[17] = Cmax in Sprague-Dawley rat at 10 mg/kg, po by LC/MS/MS method; assay type: ADME, organism-based; set-up: dose 10 mg/kg, route oral; settings: in vivo; procedure, shortened: as §1
[18] = Half life in Sprague-Dawley rat at 10 mg/kg, po by LC/MS/MS method; assay type: ADME, organism-based; set-up: dose 10 mg/kg, route oral; settings: in vivo; procedure, shortened: as §1
[19] = Cmax in Sprague-Dawley rat at 1.8 mg/kg, iv by LC/MS/MS method; assay type: ADME, organism-based; set-up: dose 1.8 mg/kg, route intravenous; settings: in vivo; procedure, shortened: as §1
[20] = Tmax in CB17 mouse at 10 mg/kg, po by LC/MS/MS method; assay type: ADME, organism-based; set-up: dose 10 mg/kg, route oral; settings: in vivo; procedure, shortened: as §1
[21] = Half life in CB17 mouse at 9 mg/kg, iv by LC/MS/MS method; assay type: ADME, organism-based; set-up: dose 9 mg/kg, route intravenous; settings: in vivo; procedure, shortened: as §1
[22] = Cmax in CB17 mouse at 9 mg/kg, iv by LC/MS/MS method; assay type: ADME, organism-based; set-up: dose 9 mg/kg, route intravenous; settings: in vivo; procedure, shortened: as §1
[23] = target: T1, Mitogen-activated protein kinase kinase kinase kinase 2 (Homo sapiens, UniProt Q12851); experiment: Inhibition of GCK
T1 sequence (Q12851 whole entry): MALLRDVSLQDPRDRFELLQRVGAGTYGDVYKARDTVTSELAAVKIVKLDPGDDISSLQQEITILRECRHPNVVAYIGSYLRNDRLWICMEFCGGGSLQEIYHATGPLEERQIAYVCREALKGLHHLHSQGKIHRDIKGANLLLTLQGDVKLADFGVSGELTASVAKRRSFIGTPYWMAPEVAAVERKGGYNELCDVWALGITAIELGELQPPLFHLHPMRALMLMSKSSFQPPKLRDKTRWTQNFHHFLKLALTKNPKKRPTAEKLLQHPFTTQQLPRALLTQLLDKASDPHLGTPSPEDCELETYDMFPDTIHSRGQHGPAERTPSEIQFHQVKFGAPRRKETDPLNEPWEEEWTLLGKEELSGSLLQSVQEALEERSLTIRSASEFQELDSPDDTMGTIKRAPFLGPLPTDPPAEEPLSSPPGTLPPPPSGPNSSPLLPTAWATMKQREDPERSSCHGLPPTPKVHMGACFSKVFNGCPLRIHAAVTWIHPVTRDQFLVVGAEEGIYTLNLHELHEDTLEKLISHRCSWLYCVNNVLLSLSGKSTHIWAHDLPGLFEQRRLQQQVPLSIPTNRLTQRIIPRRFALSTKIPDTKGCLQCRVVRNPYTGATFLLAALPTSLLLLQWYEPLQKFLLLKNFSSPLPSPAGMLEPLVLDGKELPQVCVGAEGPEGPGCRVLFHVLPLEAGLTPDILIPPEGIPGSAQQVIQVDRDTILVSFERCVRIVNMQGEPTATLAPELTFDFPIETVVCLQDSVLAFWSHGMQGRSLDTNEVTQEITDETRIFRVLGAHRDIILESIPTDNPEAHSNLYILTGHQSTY

[24] = target: Tyrosine-protein kinase JAK2 (Homo sapiens, UniProt O60674); experiment: Inhibition of recombinant JAK2
Chain of Tyrosine-protein kinase JAK2 (O60674 whole entry): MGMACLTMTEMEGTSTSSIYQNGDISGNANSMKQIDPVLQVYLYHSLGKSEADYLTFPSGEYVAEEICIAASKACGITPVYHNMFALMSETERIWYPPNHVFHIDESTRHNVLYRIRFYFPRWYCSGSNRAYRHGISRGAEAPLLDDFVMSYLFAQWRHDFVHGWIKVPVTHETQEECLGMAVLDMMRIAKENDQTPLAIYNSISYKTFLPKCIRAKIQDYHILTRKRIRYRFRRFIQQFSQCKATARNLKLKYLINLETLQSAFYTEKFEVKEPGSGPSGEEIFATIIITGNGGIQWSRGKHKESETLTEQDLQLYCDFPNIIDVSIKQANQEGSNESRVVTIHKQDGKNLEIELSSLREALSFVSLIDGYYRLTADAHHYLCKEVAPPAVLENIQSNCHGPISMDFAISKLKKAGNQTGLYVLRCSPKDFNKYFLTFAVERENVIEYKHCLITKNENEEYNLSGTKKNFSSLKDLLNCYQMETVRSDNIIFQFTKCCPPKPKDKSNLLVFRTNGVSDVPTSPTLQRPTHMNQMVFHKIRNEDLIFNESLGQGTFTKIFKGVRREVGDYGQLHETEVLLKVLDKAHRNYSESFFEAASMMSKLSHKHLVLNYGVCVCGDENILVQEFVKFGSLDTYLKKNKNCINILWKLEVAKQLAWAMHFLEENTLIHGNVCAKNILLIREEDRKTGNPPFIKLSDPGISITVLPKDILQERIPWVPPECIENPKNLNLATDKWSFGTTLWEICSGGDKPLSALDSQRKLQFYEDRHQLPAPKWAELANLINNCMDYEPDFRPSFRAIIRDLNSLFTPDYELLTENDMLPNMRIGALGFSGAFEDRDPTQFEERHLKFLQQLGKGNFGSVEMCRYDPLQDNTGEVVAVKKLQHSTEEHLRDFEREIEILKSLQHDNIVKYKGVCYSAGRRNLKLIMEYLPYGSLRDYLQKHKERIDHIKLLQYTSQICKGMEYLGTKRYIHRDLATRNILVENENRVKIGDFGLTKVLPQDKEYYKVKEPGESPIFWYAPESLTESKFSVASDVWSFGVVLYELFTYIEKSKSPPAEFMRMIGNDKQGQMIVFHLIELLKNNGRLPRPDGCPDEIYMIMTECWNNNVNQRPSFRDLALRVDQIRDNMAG

[25] = target: T2, Tyrosine-protein kinase JAK3 (Homo sapiens, UniProt P52333); experiment: Inhibition of recombinant JAK3
T2 sequence (P52333 whole entry): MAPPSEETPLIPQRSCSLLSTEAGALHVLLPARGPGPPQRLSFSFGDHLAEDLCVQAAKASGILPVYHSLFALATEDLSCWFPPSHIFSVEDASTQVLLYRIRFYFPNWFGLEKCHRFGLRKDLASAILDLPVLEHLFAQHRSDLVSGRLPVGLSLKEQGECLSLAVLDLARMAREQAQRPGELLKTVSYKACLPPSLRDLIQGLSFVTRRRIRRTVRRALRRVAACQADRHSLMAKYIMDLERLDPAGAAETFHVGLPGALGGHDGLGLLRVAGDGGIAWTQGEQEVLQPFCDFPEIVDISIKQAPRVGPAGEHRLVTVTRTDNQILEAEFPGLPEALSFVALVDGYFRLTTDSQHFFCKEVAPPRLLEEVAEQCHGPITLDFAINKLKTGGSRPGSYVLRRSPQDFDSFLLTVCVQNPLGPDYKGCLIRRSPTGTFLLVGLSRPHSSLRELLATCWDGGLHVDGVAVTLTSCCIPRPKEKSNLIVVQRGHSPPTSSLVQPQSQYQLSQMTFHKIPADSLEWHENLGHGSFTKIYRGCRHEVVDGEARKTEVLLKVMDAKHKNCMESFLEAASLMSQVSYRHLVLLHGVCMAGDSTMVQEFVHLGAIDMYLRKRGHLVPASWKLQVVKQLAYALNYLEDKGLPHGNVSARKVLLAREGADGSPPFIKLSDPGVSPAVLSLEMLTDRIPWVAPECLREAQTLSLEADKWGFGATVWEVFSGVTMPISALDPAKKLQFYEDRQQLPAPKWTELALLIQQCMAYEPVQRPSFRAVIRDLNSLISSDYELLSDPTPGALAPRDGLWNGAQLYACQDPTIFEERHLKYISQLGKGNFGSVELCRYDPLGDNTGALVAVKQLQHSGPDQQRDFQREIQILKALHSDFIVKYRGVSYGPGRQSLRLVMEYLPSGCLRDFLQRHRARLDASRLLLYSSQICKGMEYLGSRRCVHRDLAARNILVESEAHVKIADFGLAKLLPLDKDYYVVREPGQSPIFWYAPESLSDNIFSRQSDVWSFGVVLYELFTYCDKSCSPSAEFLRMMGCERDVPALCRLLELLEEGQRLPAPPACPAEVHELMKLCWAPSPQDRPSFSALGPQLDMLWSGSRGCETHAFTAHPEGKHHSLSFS

[26] = target: T2, Tyrosine-protein kinase JAK3; experiment: Inhibition of JAK3 in […] assessed as inhibition of IL2-induced STAT5 phosphorylation by flow cytometry; assay type: cell-based
BaF3 = experiment: Antitumor activity against JAK2 V617F mutant harboring mouse sBA/F3 cells xenografted in BALB/c mouse assessed as reduced splenomegaly at 15 mg/kg, po bid for 32 days; assay type: functional, organism-based; set-up: dose 15 mg/kg
Procedure, shortened: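 Leukemia induced in BALB/c mice (n = 12/group) by iv injection of 1 million mJAK2(V617F)-Ba/F3 cells. Dosing began 1 week after implantation: 15 mg/kg oral gavage b.i.d. as a suspension in 5% methylcellulose, or vehicle alone, until day 32 or moribundity. Spleens were harvested and weighed after sacrifice on day 32.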

Chain of Mast/stem cell growth factor receptor Kit (P10721 whole entry): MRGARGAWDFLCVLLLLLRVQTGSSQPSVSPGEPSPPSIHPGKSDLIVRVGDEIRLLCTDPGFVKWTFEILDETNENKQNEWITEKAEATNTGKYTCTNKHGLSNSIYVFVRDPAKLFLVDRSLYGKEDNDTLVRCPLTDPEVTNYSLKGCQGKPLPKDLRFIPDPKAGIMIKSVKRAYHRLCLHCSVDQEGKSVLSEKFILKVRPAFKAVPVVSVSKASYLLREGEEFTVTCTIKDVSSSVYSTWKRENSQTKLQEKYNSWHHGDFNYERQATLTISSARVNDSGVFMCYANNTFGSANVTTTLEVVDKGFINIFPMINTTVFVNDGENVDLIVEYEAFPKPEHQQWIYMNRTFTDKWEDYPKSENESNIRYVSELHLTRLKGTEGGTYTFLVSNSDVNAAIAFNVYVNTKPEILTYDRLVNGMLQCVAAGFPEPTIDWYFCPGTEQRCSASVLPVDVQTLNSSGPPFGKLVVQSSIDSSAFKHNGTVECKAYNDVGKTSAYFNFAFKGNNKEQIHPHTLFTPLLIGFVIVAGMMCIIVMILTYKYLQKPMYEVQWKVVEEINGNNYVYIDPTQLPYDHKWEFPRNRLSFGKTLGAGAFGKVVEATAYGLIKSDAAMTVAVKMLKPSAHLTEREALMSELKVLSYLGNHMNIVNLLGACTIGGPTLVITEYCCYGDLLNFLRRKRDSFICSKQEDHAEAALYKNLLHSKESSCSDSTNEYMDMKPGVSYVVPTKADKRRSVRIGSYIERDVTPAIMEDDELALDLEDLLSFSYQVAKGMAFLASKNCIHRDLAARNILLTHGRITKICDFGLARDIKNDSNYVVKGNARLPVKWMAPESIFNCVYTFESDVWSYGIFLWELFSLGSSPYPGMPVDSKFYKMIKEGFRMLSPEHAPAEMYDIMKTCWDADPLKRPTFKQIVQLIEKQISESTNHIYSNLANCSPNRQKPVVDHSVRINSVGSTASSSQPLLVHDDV

## O=C1Nc2ccccc2-c2ccnc3[nH]cc(c23)C1c1ccc(O)cc1 (stereo not given) [listing 1 of 2 here]
[1]
  pKi: 6.72
[2]
  bioavailability: 66.1%
[3]
  AUC(0-inf): 8300 ng·h/mL
[4]
  Vd: 2.3 L/kg
[5]
  bioavailability: 100%
[6]
  half-life: 3.4 h
[7]
  half-life: 3.2 h
Mus musculus
  Survival: 32 days
[8]
  AUC(0-inf): 12500 ng·h/mL
[9]
  AUC(0-inf): 1260 ng·h/mL
[10]
  pKi: 7.77
[11]
  Vd: 5.7 L/kg
[12]
  clearance: 23.8 mL/min/kg
[13]
  AUC(0-inf): 7700 ng·h/mL
[14]
  Tmax: 3 h
[15]
  clearance: 12.1 mL/min/kg
[16]
  Cmax: 1000 ng/mL
[17]
  Cmax: 1080 ng/mL
[18]
  half-life: 3.6 h
[19]
  Cmax: 700 ng/mL
[20]
  Tmax: 2 h
[21]
  half-life: 2.7 h
[22]
  Cmax: 7300 ng/mL
[23]
  pIC50: 6.47

## Clc1cnc2[nH]cc(-c3ccccc3)c2c1
[24]
  pKi: 6.59

## O=C1Nc2ccccc2-c2ccnc3[nH]cc(c23)C1c1ccc(O)cc1 (single isomer, unassigned; atropisomer 2)
[25]
  pKi: 8.22

## c1ccc(-c2ncnc3[nH]ccc23)cc1
[24]
  pKi: 6.32

## O=C1Nc2ccccc2-c2ccnc3[nH]cc(c23)C1c1ccc(O)cc1 (single isomer, unassigned; atropisomer 1)
[26]
  pIC50: 5.82
[25]
  pKi: 8.26

## O=C1Nc2ccccc2-c2ccnc3[nH]cc(c23)C1c1ccc(O)cc1 (stereo not given) [listing 2 of 2 here]
BaF3
  Activity: Active

Source: ChEMBL document CHEMBL1154754, “Janus kinase 2 inhibitors. Synthesis and characterization of a novel polycyclic azaindole” (J Med Chem, 2009)
